Measurements reported in ChEMBL document CHEMBL5724801, “EUbOPEN Chemogenomics Library - Multiplex” (2024).
“And” between values parts separate entries of the source, which are not always exact repeats. Equal entries are not always repeated.

Test system: HEK-293T
Experiment: Multiplex assay against HEK293T
Type: toxicity, cell-based
Conditions: human
Procedure, shortened: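 At seeding, live cells were stained with Hoechst33342, BioTracker Green Microtubule Cytoskeleton Dye, MitoTracker Red and Annexin V Alexa Fluor 680. After compound addition they were imaged on a CQ1 microscope at 37°C and 5% CO2, and CellPathfinder machine-learning gating sorted them into Hoechst high-intensity objects or normal cells, with normal cells further split into healthy, pyknosed or fragmented nuclei and pyknosed cells into mitotic or apoptotic. Tubulin, mitochondrial-mass and membrane-permeability phenotypes are given as per cents of cells with healthy nuclei.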

[1] = 12 h, 1 µM, compound concentration 1 uM
[2] = 12 h, 10 µM, compound concentration 10 uM
[3] = 24 h, 1 µM, compound concentration 1 uM
[4] = 24 h, 10 µM, compound concentration 10 uM
[5] = 48 h, 1 µM, compound concentration 1 uM
[6] = 48 h, 10 µM, compound concentration 10 uM

O=C(Nc1c[nH]nc1-c1nc2cc(CN3CCOCC3)ccc2[nH]1)NC1CC1 [AT-9283]
Population Apoptotic (%) [1]: 12.17% and 7.08% | Population Fragmented Nuclei (%) [1]: 0.89% and 3.5% | Population Healthy Nuclei (%) [1]: 48% and 17.48% | Population Hoechst High Intensity Objects (%) [1]: 0% | Population Membrane Permeable-Phenotype (%) [1]: 0.93% and 0% | Population Mitotic Cells (%) [1]: 87.83% and 92.92% | Population Normal (%) [1]: 100% | Population Pyknosed Nuclei (%) [1]: 51.11% and 79.02% | Total Cell Count [1]: 225 and 143 | Population Apoptotic (%) [2]: 9.66% and 13.57% | Population Fragmented Nuclei (%) [2]: 1.6% and 0.63% | Population Healthy Nuclei (%) [2]: 28% and 10.76% | Population Hoechst High Intensity Objects (%) [2]: 0% | Population Membrane Permeable-Phenotype (%) [2]: 0% and 11.76% | Population Mitotic Cells (%) [2]: 90.34% and 86.43% | Population Normal (%) [2]: 100% | Population Pyknosed Nuclei (%) [2]: 70.4% and 88.61% | Population Tubulin-Different-Phenotype (%) [2]: 20% and 35.29% | Total Cell Count [2]: 250 and 158 | Population Apoptotic (%) [3]: 21.74% and 12.8% | Population Fragmented Nuclei (%) [3]: 4.26% and 2.61% | Population Hoechst High Intensity Objects (%) [3]: 0.35% and 0% | Population Membrane Permeable-Phenotype (%) [3]: 0% and 4.17% | Population Mitochondria Different-Phenotype (%) [3]: 18.06% and 0% | Population Mitotic Cells (%) [3]: 78.26% and 87.2% | Population Normal (%) [3]: 99.65% and 100% | Population Pyknosed Nuclei (%) [3]: 40.78% and 81.7% | Population Tubulin-Different-Phenotype (%) [3]: 17.42% and 16.67% | Total Cell Count [3]: 283 and 153 | Population Apoptotic (%) [4]: 24.17% and 28.99% | Population Fragmented Nuclei (%) [4]: 0.37% and 0.67% | Population Hoechst High Intensity Objects (%) [4]: 0.37% and 0% | Population Membrane Permeable-Phenotype (%) [4]: 1.79% and 0% | Population Mitotic Cells (%) [4]: 75.83% and 71.01% | Population Normal (%) [4]: 99.63% and 100% | Population Pyknosed Nuclei (%) [4]: 78.73% and 92.62% | Population Tubulin-Different-Phenotype (%) [4]: 33.93% and 40% | Total Cell Count [4]: 269 and 149 | Population Apoptotic (%) [5]: 44.44% and 22.06% | Population Fragmented Nuclei (%) [5]: 2.23% and 0% | Population Healthy Nuclei (%) [5]: 80.17% and 46.03% | Population Hoechst High Intensity Objects (%) [5]: 0% and 0.79% | Population Membrane Permeable-Phenotype (%) [5]: 3.83% and 1.72% | Population Mitochondria Different-Phenotype (%) [5]: 49.13% and 22.41% | Population Mitotic Cells (%) [5]: 55.56% and 77.94% | Population Normal (%) [5]: 100% and 99.21% | Total Cell Count [5]: 358 and 127 | Population Apoptotic (%) [6]: 52.36% and 56.2% | Population Fragmented Nuclei (%) [6]: 1.67% and 2.67% | Population Hoechst High Intensity Objects (%) [6]: 0.83% and 0% | Population Membrane Permeable-Phenotype (%) [6]: 0% | Population Mitochondria Different-Phenotype (%) [6]: 88.89% and 55.56% | Population Mitotic Cells (%) [6]: 47.64% and 43.8% | Population Normal (%) [6]: 99.17% and 100% | Population Pyknosed Nuclei (%) [6]: 79.58% and 91.33% | Population Tubulin-Different-Phenotype (%) [6]: 24.44% and 55.56% | Total Cell Count [6]: 242 and 150

CC(C)C[C@H](CO)Nc1nc(S[C@@H](C)c2ccccc2)nc2nc(N)sc12 [AZD-8797]
Population Apoptotic (%) [1]: 39% and 46% | Population Fragmented Nuclei (%) [1]: 2% and 8% | Population Healthy Nuclei (%) [1]: 81% and 72% | Population Hoechst High Intensity Objects (%) [1]: 4% and 7% | Population Membrane Permeable-Phenotype (%) [1]: 0% | Population Mitochondria Different-Phenotype (%) [1]: 44% and 57% | Population Mitotic Cells (%) [1]: 60% and 53% | Population Normal (%) [1]: 95% and 92% | Population Pyknosed Nuclei (%) [1]: 15% and 18% | Population Tubulin-Different-Phenotype (%) [1]: 27% and 22% | Total Cell Count [1]: 326 and 356 | Population Apoptotic (%) [2]: 65% and 67% | Population Fragmented Nuclei (%) [2]: 9% and 6% | Population Healthy Nuclei (%) [2]: 71% and 75% | Population Hoechst High Intensity Objects (%) [2]: 10% | Population Membrane Permeable-Phenotype (%) [2]: 0% | Population Mitochondria Different-Phenotype (%) [2]: 70% and 75% | Population Mitotic Cells (%) [2]: 34% and 32% | Population Normal (%) [2]: 89% | Population Pyknosed Nuclei (%) [2]: 18% | Population Tubulin-Different-Phenotype (%) [2]: 56% and 39% | Total Cell Count [2]: 279 and 345 | Population Apoptotic (%) [3]: 37% and 45% | Population Fragmented Nuclei (%) [3]: 7% | Population Healthy Nuclei (%) [3]: 76% and 81% | Population Hoechst High Intensity Objects (%) [3]: 3% and 5% | Population Membrane Permeable-Phenotype (%) [3]: 0% | Population Mitochondria Different-Phenotype (%) [3]: 25% and 42% | Population Mitotic Cells (%) [3]: 62% and 54% | Population Normal (%) [3]: 97% and 94% | Population Pyknosed Nuclei (%) [3]: 15% and 11% | Population Tubulin-Different-Phenotype (%) [3]: 16% and 14% | Total Cell Count [3]: 400 and 421 | Population Apoptotic (%) [4]: 54% and 51% | Population Fragmented Nuclei (%) [4]: 8% and 9% | Population Healthy Nuclei (%) [4]: 73% and 77% | Population Hoechst High Intensity Objects (%) [4]: 9% and 8% | Population Membrane Permeable-Phenotype (%) [4]: 0% | Population Mitochondria Different-Phenotype (%) [4]: 64% and 71% | Population Mitotic Cells (%) [4]: 45% and 48% | Population Normal (%) [4]: 90% and 91% | Population Pyknosed Nuclei (%) [4]: 17% and 12% | Population Tubulin-Different-Phenotype (%) [4]: 39% and 36% | Total Cell Count [4]: 346 and 393 | Population Apoptotic (%) [5]: 43% and 24% | Population Fragmented Nuclei (%) [5]: 15% and 12% | Population Healthy Nuclei (%) [5]: 78% and 79% | Population Hoechst High Intensity Objects (%) [5]: 1% and 3% | Population Membrane Permeable-Phenotype (%) [5]: 0% and 1% | Population Mitochondria Different-Phenotype (%) [5]: 16% and 24% | Population Mitotic Cells (%) [5]: 56% and 75% | Population Normal (%) [5]: 98% and 96% | Population Pyknosed Nuclei (%) [5]: 6% and 8% | Population Tubulin-Different-Phenotype (%) [5]: 10% and 13% | Total Cell Count [5]: 663 and 681 | Population Apoptotic (%) [6]: 60% and 52% | Population Fragmented Nuclei (%) [6]: 16% and 15% | Population Healthy Nuclei (%) [6]: 72% and 75% | Population Hoechst High Intensity Objects (%) [6]: 7% and 6% | Population Membrane Permeable-Phenotype (%) [6]: 0% | Population Mitochondria Different-Phenotype (%) [6]: 57% and 52% | Population Mitotic Cells (%) [6]: 39% and 47% | Population Normal (%) [6]: 92% and 93% | Population Pyknosed Nuclei (%) [6]: 11% and 8% | Population Tubulin-Different-Phenotype (%) [6]: 28% and 21% | Total Cell Count [6]: 416 and 530
